Active and inactive are the calls of the source.
Experiments:
Rattus norvegicus [1] = experiment: (§1) Antiarthritic effect in Lewis rat adjuvant-induced arthritis model serum assessed as reduction in TNFalpha production at 200 ug, ip starting from arthritis onset and continued uninterrupted until study end by cytokine multiplex assay; type: functional, organism-based
Outline: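 Arthritic Lewis rats (Mtb 1.5 mg s.c. in mineral oil) were given 200 μg/rat i.p. daily from onset until the day before harvest; controls received DMSO/PBS vehicle. On d 18, blood was taken by cardiac puncture after euthanasia and serum stored at −80 °C. Serum pooled from 4 rats was assayed in triplicate by multiplex.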

Rattus norvegicus [2] = experiment: as §1, with “synovial infiltrating cells restimulated with sonicated Mtb post isolation” for “serum”; type: functional, organism-based
Outline: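 Male Lewis rats were immunized s.c. with heat-killed Mtb H37Ra (1.5 mg/rat) in mineral oil. From arthritis onset they received 200 μg/rat i.p. daily (DMSO stock diluted in PBS); controls got 1.2% DMSO in PBS. On d 18, draining lymph node or synovial-infiltrating cells were cultured at 1.5 × 10^6/well in 2% FBS medium ± sonicated Mtb (10 μg/ml) for 24 h. Supernatants were analysed by multiplex.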

Rattus norvegicus [3] = organism: Rattus norvegicus; experiment: Antiarthritic effect in sonicated Mtb-stimulated spleen adherent cells isolated from Lewis rat adjuvant-induced arthritis model assessed as reduction in MIP-1alpha production pre-incubated with compound for 30 mins before stimulation with sonicated-Mtb for 48 hrs by multiplex assay; type: functional, tissue-based
Rattus norvegicus [4] = organism: Rattus norvegicus; experiment: Increase in CCR1 protein surface expression in sonicated Mtb-stimulated spleen adherent cells isolated from Lewis rat adjuvant-induced arthritis model pre-incubated with 0.1 to 0.3 uM compound before stimulation with sonicated Mtb for 24 hrs by flow cytometry; type: functional, tissue-based
Outline: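 Spleen adherent cells from arthritic rats were stimulated 24 h with sonicated Mtb in vitro, with or without compound. Cells were detached with TrypLE for 10 min, washed, and surface-stained 30 min with anti-CD11b/c PerCP-eFluor 710 and cross-reactive anti-human CCR1 Alexa Fluor 647. Cells were fixed in 1% formaldehyde and analysed by flow cytometry, with IgG2a/IgG2b isotype controls.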

Rattus norvegicus [5] = experiment: Antiarthritic effect in Lewis rat adjuvant-induced arthritis model spleen adherent cells restimulated with sonicated Mtb post isolation assessed as reduction in IL-1beta production at 200 ug, ip starting from arthritis onset and continued uninterrupted until study end by cytokine multiplex assay; type: functional, organism-based
Outline: (§2)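 Mtb-immunized male Lewis rats were dosed 200 μg/rat i.p. daily from arthritis onset (vehicle: 1.2% DMSO/PBS). Spleen adherent cells were prepared on d 18, plated at 1.5 × 10^6/well in 2% FBS medium and restimulated with sonicated Mtb (10 μg/ml) for 24 h. Supernatant chemokines and cytokines were measured by Luminex multiplex. Mean ± SD of triplicates from 4–5 rats.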

Rattus norvegicus [6] = experiment: Antiarthritic effect in Lewis rat adjuvant-induced arthritis model spleen adherent cells restimulated with sonicated Mtb post isolation assessed as reduction in IL6 production at 200 ug, ip starting from arthritis onset and continued uninterrupted until study end by cytokine multiplex assay; type: functional, organism-based; outline: as §2

Measured: Activity

CC1=C(O)C(=O)C=C2C1=CC=C1[C@@]2(C)CC[C@@]2(C)[C@@H]3C[C@](C)(C(=O)O)CC[C@]3(C)CC[C@]12C [CELASTROL]
active: Rattus norvegicus [1] | Rattus norvegicus [3] Dose-dependent effect | Rattus norvegicus [4] | Rattus norvegicus [5]
inactive: Rattus norvegicus [2] | Rattus norvegicus [6]

From ChEMBL document CHEMBL2086325, “Suppression of autoimmune arthritis by Celastrus-derived Celastrol through modulation of pro-inflammatory chemokines” (Bioorg Med Chem, 2012)
